Assay results published in ChEMBL document CHEMBL2040850, “Indole based cyclooxygenase inhibitors: synthesis, biological evaluation, docking and NMR screening” (Eur J Med Chem, 2012).
The source made the active and inactive calls. The rule behind the calls is not given here.

Assays:
[1] = target: Prostaglandin G/H synthase 1 (Ovis aries) (UniProt P05979); experiment: Inhibition of ovine COX1 assessed as PGE2 formation at 50 uM by enzyme immunoassay
[2] = target: Prostaglandin G/H synthase 2 (Homo sapiens) (UniProt P35354); experiment: Inhibition of human COX2 assessed as PGE2 formation at 100 uM by enzyme immunoassay
[3] = target: T1, Prostaglandin G/H synthase 2 (Homo sapiens) (UniProt P35354); experiment: Inhibition of recombinant human COX2 assessed as PGF2alpha formation at 50 uM by enzyme immunoassay
T1 sequence (whole entry): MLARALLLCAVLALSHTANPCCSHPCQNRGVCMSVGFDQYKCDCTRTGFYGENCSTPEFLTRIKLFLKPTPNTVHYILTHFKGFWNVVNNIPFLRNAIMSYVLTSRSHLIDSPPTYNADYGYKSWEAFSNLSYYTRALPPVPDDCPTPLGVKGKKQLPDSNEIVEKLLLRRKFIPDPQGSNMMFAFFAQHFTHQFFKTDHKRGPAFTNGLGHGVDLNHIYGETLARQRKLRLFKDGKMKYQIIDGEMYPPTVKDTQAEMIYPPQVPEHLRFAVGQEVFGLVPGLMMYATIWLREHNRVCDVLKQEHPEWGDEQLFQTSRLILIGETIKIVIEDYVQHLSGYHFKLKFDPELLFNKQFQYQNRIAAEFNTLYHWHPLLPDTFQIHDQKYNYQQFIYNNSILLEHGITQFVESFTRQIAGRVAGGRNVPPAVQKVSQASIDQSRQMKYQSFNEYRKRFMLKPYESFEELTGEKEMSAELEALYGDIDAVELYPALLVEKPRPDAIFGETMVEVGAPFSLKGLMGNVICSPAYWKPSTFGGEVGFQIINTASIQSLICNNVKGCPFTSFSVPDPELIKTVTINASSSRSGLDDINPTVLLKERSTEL

[4] = target: Prostaglandin G/H synthase 2 (Homo sapiens) (UniProt P35354); experiment: Inhibition of recombinant human COX2 assessed as PGE2 formation at 100 uM by enzyme immunoassay
[5] = target: T2, Prostaglandin G/H synthase 2 (Ovis aries) (UniProt P79208); experiment: Reversible binding affinity to sheep placenta COX2 at 300 uM by STD-NMR spectroscopy
T2 sequence (whole entry): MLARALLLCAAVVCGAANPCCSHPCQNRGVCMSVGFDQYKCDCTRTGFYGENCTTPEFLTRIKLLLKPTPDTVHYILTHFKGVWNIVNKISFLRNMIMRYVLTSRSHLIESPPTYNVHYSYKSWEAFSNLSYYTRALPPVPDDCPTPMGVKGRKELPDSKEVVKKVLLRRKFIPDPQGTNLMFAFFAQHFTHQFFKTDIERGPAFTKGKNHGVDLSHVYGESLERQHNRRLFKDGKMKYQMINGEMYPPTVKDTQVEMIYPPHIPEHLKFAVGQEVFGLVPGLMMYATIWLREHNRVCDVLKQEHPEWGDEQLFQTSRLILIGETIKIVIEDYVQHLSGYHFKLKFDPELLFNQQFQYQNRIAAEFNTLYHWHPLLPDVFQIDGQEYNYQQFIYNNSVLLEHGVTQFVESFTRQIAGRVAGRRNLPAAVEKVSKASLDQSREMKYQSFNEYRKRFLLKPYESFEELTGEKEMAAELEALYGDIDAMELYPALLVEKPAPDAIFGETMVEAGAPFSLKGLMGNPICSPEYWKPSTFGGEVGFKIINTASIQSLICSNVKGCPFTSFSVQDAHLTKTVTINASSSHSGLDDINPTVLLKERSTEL
Procedure, shortened: (§1)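 STD-NMR of ligand binding to COX-1 (ram seminal vesicle) or COX-2 (sheep placenta) in 80 mM Tris–HCl pH 8.0 with 0.1% Tween 20 and 300 µM DDC. Final mixture was about 3 µM enzyme and 300 µM ligand, added from a 2 mM DMSO-d6 stock. Protein irradiated at -300 Hz with 51 shaped 90° pulses (2.5 s total saturation), 20 ms spin-lock filter, 1024 transients.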

[6] = target: T3, Prostaglandin G/H synthase 1 (Ovis aries) (UniProt P05979); experiment: Reversible binding affinity to ram seminal vesicle COX1 at 300 uM by STD-NMR spectroscopy
T3 sequence (whole entry): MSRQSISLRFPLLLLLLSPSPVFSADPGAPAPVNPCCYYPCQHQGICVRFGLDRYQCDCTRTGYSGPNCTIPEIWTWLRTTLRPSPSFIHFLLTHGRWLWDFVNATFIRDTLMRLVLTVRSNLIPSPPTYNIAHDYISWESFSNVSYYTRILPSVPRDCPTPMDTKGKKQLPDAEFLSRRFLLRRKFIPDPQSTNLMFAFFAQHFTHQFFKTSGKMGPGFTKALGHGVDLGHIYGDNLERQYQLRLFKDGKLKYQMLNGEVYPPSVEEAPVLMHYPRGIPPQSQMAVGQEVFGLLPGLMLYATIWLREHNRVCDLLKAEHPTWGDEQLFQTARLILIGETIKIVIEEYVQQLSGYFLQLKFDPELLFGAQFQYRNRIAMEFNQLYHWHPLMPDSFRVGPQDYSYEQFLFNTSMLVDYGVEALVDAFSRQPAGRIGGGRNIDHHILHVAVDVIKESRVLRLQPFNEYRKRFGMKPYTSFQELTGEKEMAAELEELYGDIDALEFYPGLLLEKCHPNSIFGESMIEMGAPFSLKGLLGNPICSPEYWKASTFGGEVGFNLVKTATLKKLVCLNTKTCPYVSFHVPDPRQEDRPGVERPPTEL
Procedure, shortened: as §1

[7] = target: T3, Prostaglandin G/H synthase 1 (Ovis aries); settings: 1 uM

CS(=O)(=O)c1ccc2c(c1)c(Cc1ccc(Cl)cc1)cn2CC(O)CC(F)(F)F (stereo not given)
inhibition [1]: 8%
inhibition [2]: 34%
inhibition [3]: 20%

CS(=O)(=O)c1ccc2[nH]c(Cc3ccc(F)cc3)c(Cc3ccc(F)cc3)c2c1
inhibition [4]: inactive

CS(=O)(=O)c1ccc2[nH]c(Cc3ccc(Br)cc3)c(Cc3ccc(Br)cc3)c2c1
inhibition [4]: inactive

CS(=O)(=O)c1ccc2c(c1)c(Cc1ccc(F)cc1)cn2C=CCC(F)(F)F (mixture of isomers)
inhibition [1]: 8%
inhibition [2]: 18%
inhibition [3]: 12%

CS(=O)(=O)c1ccc2[nH]cc(Cc3ccc(Cl)cc3)c2c1
inhibition [2]: 24%

CS(=O)(=O)c1ccc2[nH]cc(Cc3ccc(Br)cc3)c2c1
inhibition [2]: 26%

NS(=O)(=O)c1ccc2[nH]c(Cc3ccc(F)cc3)c(Cc3ccc(F)cc3)c2c1
Activity [5]: Active
inhibition [1]: 18%

CS(=O)(=O)c1ccc2c(c1)c(Cc1ccc(Br)cc1)cn2C=CCC(F)(F)F (mixture of isomers)
inhibition [1]: 20%
inhibition [2]: 19%
inhibition [3]: 21%

CS(=O)(=O)c1ccc2c(c1)c(Cc1ccc(F)cc1)cn2CC(O)CC(F)(F)F (stereo not given)
inhibition [1]: 14%
inhibition [2]: 9%

NS(=O)(=O)c1ccc2[nH]cc(Cc3ccc(Cl)cc3)c2c1
inhibition [1]: 21%
inhibition [2]: 31%
inhibition [3]: 32%

CS(=O)(=O)c1ccc2c(c1)c(Cc1ccc(Br)cc1)cn2CC(O)CC(F)(F)F (stereo not given)
inhibition [1]: 12%
inhibition [2]: 15%
inhibition [3]: 23%

NS(=O)(=O)c1ccc2[nH]c(Cc3ccc(Cl)cc3)c(Cc3ccc(Cl)cc3)c2c1
inhibition [1]: 41%

NS(=O)(=O)c1ccc2[nH]cc(Cc3ccc(Br)cc3)c2c1
inhibition [1]: 19%
inhibition [3]: 23%

CS(=O)(=O)c1ccc2[nH]c(Cc3ccc(Cl)cc3)c(Cc3ccc(Cl)cc3)c2c1
inhibition [1]: 25%
inhibition [4]: inactive
inhibition [3]: 24%

NS(=O)(=O)c1ccc(Cc2c[nH]c3ccc(Br)cc23)cc1
inhibition [1]: 11%
inhibition [2]: 27%
inhibition [3]: 22%

NS(=O)(=O)c1ccc2[nH]c(Cc3ccc(Br)cc3)c(Cc3ccc(Br)cc3)c2c1
inhibition [1]: 35%

NS(=O)(=O)c1ccc2[nH]cc(Cc3ccc(F)cc3)c2c1
Activity [6]: Active
inhibition [1]: 40%
inhibition [2]: 20%
inhibition [3]: 32%

COc1ccc2c(c1)c(CC(=O)O)c(C)n2C(=O)c1ccc(Cl)cc1
inhibition [7]: 46%

CS(=O)(=O)c1ccc2c(c1)c(Cc1ccc(Cl)cc1)cn2C=CCC(F)(F)F (mixture of isomers)
inhibition [1]: 11%
inhibition [2]: 23%
